How the values were obtained:
[1] = system: HSV-1 (strain F); assay: HSV-1 plaque reduction assay in Vero cells; assay type: cell-based; settings: Human alphaherpesvirus 1, Vero
[2] = system: herpes simplex virus (HSV); settings: cited from earlier work
[3] = Stability in solution; assay type: physicochemical; settings: for conversion to ACV: water
Summary of the method: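 Test compound was diluted from a freshly made stock into water and into methanol. Half was kept at room temperature and half in the autosampler at 4°C. Samples were injected every 15 min for 2 hr, then hourly, daily and weekly. Analysis was LC-MS/MS on a C18 column (ammonium formate pH 3 or water / methanol gradient, 30°C, ESI+, SRM). Guanine-analog formation was quantified against parent-nucleoside and acyclovir calibrations (10–1000 nM).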

[4] = system: HCV subgenomic RNA replicon; assay: Anti-HCV activity in Huh-7 cells with HCV subgenomic RNA replicon system; assay type: cell-based; settings: Hepatitis C virus, Huh-7, read-out: Anti-HCV activity Huh-7 cells EC50, Huh-7 cells, HCV replicon

Nc1nc2c(ncn2COCCO)c(=O)[nH]1 [ACV, acyclovir]
EC50 ([1]; read-out: Activity against HSV-1 EC50): 75 nM | EC90 ([1]; read-out: Activity against HSV-1 EC90): 700 nM

COc1ccc(-c2cn3c(O)c4ncn(COCCO)c4nc3n2)cc1 [Compound 3, 6-(4-MeOPh)-TACV]
activity against herpes simplex virus (HSV) compared with parent [2]: as active as their parent congeners | conversion to ACV ([3]; after 3 weeks): 35% | conversion to ACV ([3]; after 4 days): 4%

COc1ccc(-c2cn3c(=O)c4ncn([C@H]5C[C@H](N=[N+]=[N-])[C@@H](CO)O5)c4nc3[nH]2)cc1 [Compound 32, 3-(3-Azido-2,3-dideoxy-β-D-erythro-pentofuranosyl)-3,9-dihydro-6-(4-methoxyphenyl)-9-oxo-5H-imidazo-[1,2-a]purine]
reversion to parent nucleoside (7 or 8) ([3]; after 3 weeks): 60%

COc1ccc(-c2cn3c(=O)c4ncn([C@@H]5O[C@H](CO)[C@@H](O)[C@@]5(C)O)c4nc3[nH]2)cc1 [Compound 36, 3-(β-D-2-C-Methyl-ribofuranosyl)-3,9-dihydro-6-(4-methoxy-phenyl)-9-oxo-5H-imidazo-[1,2-a]purine]
EC50 [4]: < 10 µM | reversion to parent nucleoside (7 or 8) ([3]; after 3 weeks): 30%

C[C@@]1(O)[C@H](O)[C@@H](CO)O[C@H]1n1cnc2c(=O)n3cc(-c4cccs4)[nH]c3nc21 [Compound 39, 3-(β-D-2-C-Methyl-ribofuranosyl)-3,9-dihydro-6-(2-thienyl)-9-oxo-5H-imidazo-[1,2-a]purine]
EC50 [4]: < 10 µM | reversion to parent nucleoside (7 or 8) ([3]; after 3 weeks): 60%

From paper PMC3423956 (European journal of medicinal chemistry, 2009)
